Measurements: ChEMBL document CHEMBL1135391, “Anti-Helicobacter pylori agents. 5. 2-(Substituted guanidino)-4-arylthiazoles and aryloxazole analogues” (2002)
Values after ≈ are worked out from the molar mass of the structure shown. Each block holds one compound with its values, some of them ahead of it.

Columns and labels:
[1] = system: Helicobacter pylori; assay: Minimum inhibitory concentration required to inhibit macroscopic colonial growth of Helicobacter pylori; ranges from (3.13-[…]); assay type: functional
Procedure, shortened: (§1)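 Agar dilution against 10 H. pylori strains (8001, 8003, 8004, 8007, 8008, 8009, 8011, 9005, FP1530, FP1532). Strains precultured 3 days at 37 °C on Brucella agar with 3% horse serum and 2% starch, then adjusted to McFarland No. 1. A 10²-fold dilution was spotted onto Brucella agar with 7% lysed horse blood and 2-fold drug dilutions. Plates incubated 3 days at 37 °C under 10% CO2. MIC is the lowest concentration preventing visible colonies; mean and range span the 10 strains.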

[2] = system: Helicobacter pylori; assay: Minimum inhibitory concentration required to inhibit macroscopic colonial growth of Helicobacter pylori; ranges from (1.56-12.5); assay type: functional; procedure, shortened: as §1
[3] = system: Helicobacter pylori; assay: Minimum inhibitory concentration required to inhibit macroscopic colonial growth of Helicobacter pylori; ranges from (3.13-12.5); assay type: functional; procedure, shortened: as §1
[4] = species on record: Cavia porcellus; assay: Inhibition of histamine-stimulated chronotropic response in isolated guinea pig right atrium at 1*10e-6 g/mL; assay type: functional, Cardiac atrium
Procedure, shortened: (§2)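 Guinea pig atrial strip in Thyrode solution at 30 °C, gassed with 95% O2-5% CO2, initial tension 0.3-0.6 g. Beating rate recorded. Histamine hydrochloride 1 × 10⁻⁶ g/mL was given first. After washout, test compound at 1 × 10⁻⁶ g/mL was added 30 min later. Percent inhibition compares histamine-induced rate increases before and 30 min after compound.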

[5] = system: Helicobacter pylori; assay: Minimum inhibitory concentration required to inhibit macroscopic colonial growth of Helicobacter pylori; ranges from (0.78-1.56); assay type: functional; procedure, shortened: as §1
[6] = system: Helicobacter pylori; assay: Minimum inhibitory concentration required to inhibit macroscopic colonial growth of Helicobacter pylori; ranges from (0.78-6.25); assay type: functional; procedure, shortened: as §1
[7] = system: Rattus norvegicus; assay: Inhibition of histamine-stimulated gastric acid secretion in lumen-perfused stomach of anesthetized rats after 1 mg/kg iv administration; assay type: functional
Procedure, shortened: (§3)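 Male Sprague-Dawley rats, about 250 g, fasted 24 h and anesthetized with urethane 1.25 g/kg ip. Stomach lumen perfused with saline, perfusate titrated with 25 mM NaOH. Acid secretion was driven by iv histamine infusion at 3 mg/kg/h. At plateau, compound 1 mg/kg iv. Read-out is maximal inhibition of acid output, n = 2.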

[8] = system: Helicobacter pylori; assay: microbe, parasite or virus in culture
[9] = system: Helicobacter pylori; assay: Minimum inhibitory concentration required to inhibit macroscopic colonial growth of Helicobacter pylori; ranges from (6.25-25); assay type: functional; procedure, shortened: as §1
[10] = system: Helicobacter pylori; assay: Minimum inhibitory concentration required to inhibit macroscopic colonial growth of Helicobacter pylori; ranges from (3.13-6.25); assay type: functional; procedure, shortened: as §1
[11] = system: Helicobacter pylori; assay: Minimum inhibitory concentration required to inhibit macroscopic colonial growth of Helicobacter pylori; ranges from (0.05-0.2); assay type: functional; procedure, shortened: as §1
[12] = system: Helicobacter pylori; assay: Minimum inhibitory concentration required to inhibit macroscopic colonial growth of Helicobacter pylori; ranges from(1.56-25); assay type: functional; procedure, shortened: as §1
[13] = system: Helicobacter pylori; assay: Minimum inhibitory concentration required to inhibit macroscopic colonial growth of Helicobacter pylori; ranges from (0.2-1.56); assay type: functional; procedure, shortened: as §1
[14] = system: Helicobacter pylori; assay: Minimum inhibitory concentration required to inhibit macroscopic colonial growth of Helicobacter pylori; ranges from (0.2-0.78); assay type: functional; procedure, shortened: as §1
[15] = system: Helicobacter pylori; assay: Minimum inhibitory concentration required to inhibit macroscopic colonial growth of Helicobacter pylori; ranges from ([…]-6.25); assay type: functional; procedure, shortened: as §1
[16] = system: Helicobacter pylori; assay: Minimum inhibitory concentration required to inhibit macroscopic colonial growth of Helicobacter pylori; ranges from (0.025-0.1); assay type: functional; procedure, shortened: as §1
[17] = system: Helicobacter pylori; assay: Minimum inhibitory concentration required to inhibit macroscopic colonial growth of Helicobacter pylori; ranges from (0.39-6.25); assay type: functional; procedure, shortened: as §1
[18] = species on record: Cavia porcellus; assay: Inhibition of histamine-stimulated chronotropic response in isolated guinea pig right atrium; assay type: functional, Cardiac atrium; procedure, shortened: as §2
[19] = system: Helicobacter pylori; assay: Minimum inhibitory concentration required to inhibit macroscopic colonial growth of Helicobacter pylori; assay type: functional; procedure, shortened: as §1
[20] = system: Rattus norvegicus; assay: Inhibition of histamine-stimulated gastric acid secretion in lumen-perfused stomach of anesthetized rats; assay type: functional; procedure, shortened: as §3
[21] = system: Helicobacter pylori; assay: Minimum inhibitory concentration required to inhibit macroscopic colonial growth of Helicobacter pylori; ranges from (0.2-3.13); assay type: functional; procedure, shortened: as §1
[22] = system: Helicobacter pylori; assay: Minimum inhibitory concentration required to inhibit macroscopic colonial growth of Helicobacter pylori; ranges from (0.0125-0.1); assay type: functional; procedure, shortened: as §1
[23] = system: Helicobacter pylori; assay: Minimum inhibitory concentration required to inhibit macroscopic colonial growth of Helicobacter pylori; ranges from (0.00625-0.1); assay type: functional; procedure, shortened: as §1
[24] = system: Helicobacter pylori; assay: Minimum inhibitory concentration required to inhibit macroscopic colonial growth of Helicobacter pylori;ranges from (0.10-0.78); assay type: functional; procedure, shortened: as §1
[25] = species on record: Cavia porcellus; assay: Inhibition of histamine-stimulated chronotropic response in isolated guinea pig right atrium at 1*10e-4 g/mL; assay type: functional, Cardiac atrium
[26] = system: Helicobacter pylori; assay: Minimum inhibitory concentration required to inhibit macroscopic colonial growth of Helicobacter pylori;ranges from (0.003-0.025); assay type: functional; procedure, shortened: as §1
[27] = system: Helicobacter pylori; assay: Minimum inhibitory concentration required to inhibit macroscopic colonial growth of Helicobacter pylori; ranges from (0.1-0.78); assay type: functional; procedure, shortened: as §1
[28] = system: Helicobacter pylori; assay: Minimum inhibitory concentration required to inhibit macroscopic colonial growth of Helicobacter pylori ranges from (6.25-12.5); assay type: functional; procedure, shortened: as §1
[29] = system: Helicobacter pylori; assay: Minimum inhibitory concentration required to inhibit macroscopic colonial growth of Helicobacter pylori; ranges from (0.025-0.39); assay type: functional; procedure, shortened: as §1

- MIC [1]: 5.1 µg/mL (≈ 16.8 µM)
Compound: C/N=C(\N)Nc1nc(-c2cccc(CNC(C)=O)n2)cs1

- MIC [2]: 4.7 µg/mL (≈ 14.8 µM)
Compound: CC/N=C(\N)Nc1nc(-c2cccc(CNC(C)=O)n2)cs1

- MIC [3]: 10.9 µg/mL (≈ 32.3 µM)
Compound: CCCC/N=C(\N)Nc1nc(-c2nc(CNC(C)=O)no2)cs1
- Inhibition [4]: <10%

- MIC [5]: 1.1 µg/mL (≈ 3.02 µM)
Compound: CSCC/N=C(\N)Nc1nc(-c2cccc(CNC(C)=O)n2)cs1

- MIC [6]: 2.9 µg/mL (≈ 8.72 µM)
Compound: CCC/N=C(\N)Nc1nc(-c2cccc(CNC(C)=O)n2)cs1

Compound: CN/C(=N\CCSCc1nc[nH]c1C)NC#N [CIMETIDINE]
- inhibition in vivo at 1 mg/kg [7]: 53%
- MIC [8]: 1130 µg/mL (≈ 4480 µM)
- Inhibition [4]: 43%

- MIC [9]: 11.5 µg/mL (≈ 30.6 µM)
Compound: CC(=O)NCC/N=C(\N)Nc1nc(-c2cccc(CNC(C)=O)n2)cs1

- MIC [10]: 4.1 µg/mL (≈ 11.8 µM)
Compound: CCCC/N=C(\N)Nc1nc(-c2ccnc(CNC(C)=O)n2)cs1
- Inhibition [4]: <10%

- MIC [9]: 13.4 µg/mL (≈ 36 µM)
Compound: CC(=O)NCc1cccc(-c2csc(NC(=N)NCC(F)(F)F)n2)n1

- MIC [9]: 19.3 µg/mL (≈ 60.4 µM)
Compound: CCCC/N=C(\N)Nc1nc(-c2ccc(CNC(C)=O)o2)co1
- inhibition in vivo at 1 mg/kg [7]: 51%
- Inhibition [4]: 82%

- MIC [11]: 0.1 µg/mL (≈ 0.253 µM)
Compound: CC(=O)NCc1cccc(-c2csc(NC(=N)NCCc3ccccc3)n2)n1
- Inhibition [7]: 50%
- Inhibition [4]: 71%

- MIC [12]: 5.4 µg/mL (≈ 31.6 µM)
Compound: Cc1ncc([N+](=O)[O-])n1CCO [METRONIDAZOLE]

- MIC [13]: 0.59 µg/mL (≈ 1.7 µM)
Compound: CCCC/N=C(\N)Nc1nc(-c2cccc(CNC(C)=O)n2)cs1
- inhibition in vivo at 1 mg/kg [7]: 76%
- Inhibition [4]: 100%

- MIC [11]: 0.1 µg/mL (≈ 0.277 µM)
Compound: CC(=O)NCc1cccc(-c2csc(N/C(N)=N/CCC(C)C)n2)n1
- inhibition in vivo at 1 mg/kg [7]: 86%
- Inhibition [4]: 80%

- MIC [14]: 0.42 µg/mL (≈ 0.989 µM)
Compound: COc1ccc(CC/N=C(\N)Nc2nc(-c3cccc(CNC(C)=O)n3)cs2)cc1
- inhibition in vivo at 1 mg/kg [7]: 18%
- Inhibition [4]: 24%

- MIC [15]: 3.9 µg/mL (≈ 11.8 µM)
Compound: CCCC/N=C(\N)Nc1nc(-c2cccc(CNC(C)=O)n2)co1
- inhibition in vivo at 1 mg/kg [7]: 92%
- Inhibition [4]: 81%

- MIC [16]: 0.037 µg/mL (≈ 0.0872 µM)
Compound: COc1ccccc1CC/N=C(\N)Nc1nc(-c2cccc(CNC(C)=O)n2)cs1
- inhibition in vivo at 1 mg/kg [7]: 65%
- Inhibition [4]: 78%

- MIC [17]: 1.92 µg/mL (≈ 5.83 µM)
Compound: CCCC/N=C(\N)Nc1nc(-c2cccc(CNC(C)=O)c2)co1
- inhibition in vivo at 1 mg/kg [7]: 60%
- Inhibition [4]: 93%

- MIC [13]: 0.52 µg/mL (≈ 1.48 µM)
Compound: CCCC/N=C(\N)Nc1nc(-c2csc(CNC(C)=O)n2)cs1
- inhibition in vivo at 1 mg/kg [7]: 50%
- Inhibition [4]: 85%

- MIC [19]: > 1600 µg/mL
Compound: CNC(=C[N+](=O)[O-])NCCSCc1ccc(CN(C)C)o1 [RANITIDINE]
- Inhibition [18]: 44%
- Inhibition [20]: 72%

- MIC [21]: 1.1 µg/mL (≈ 2.65 µM)
Compound: COc1ccccc1CC/N=C(\N)Nc1nc(-c2ncc(CNC(C)=O)o2)cs1
- inhibition in vivo at 1 mg/kg [7]: 50%
- Inhibition [4]: 37%

- MIC [22]: 0.043 µg/mL (≈ 0.0999 µM)
Compound: COc1ccccc1CC/N=C(\N)Nc1nc(-c2csc(CNC(C)=O)n2)cs1
- inhibition in vivo at 1 mg/kg [7]: 23%
- Inhibition [4]: 30%

- MIC [19]: 18 µg/mL
Compound: BISMUTH SUBCITRATE

- MIC [10]: 4.4 µg/mL (≈ 10.6 µM)
Compound: COc1ccccc1CC/N=C(\N)Nc1nc(-c2cc(CNC(C)=O)on2)cs1
- Inhibition [4]: <10%

- MIC [19]: 0.057 µg/mL (≈ 0.0762 µM)
Compound: CC[C@H]1OC(=O)[C@H](C)[C@@H](O[C@H]2C[C@@](C)(OC)[C@@H](O)[C@H](C)O2)[C@H](C)[C@@H](O[C@@H]2O[C@H](C)C[C@H](N(C)C)[C@H]2O)[C@](C)(OC)C[C@@H](C)C(=O)[C@H](C)[C@@H](O)[C@]1(C)O [CLARITHROMYCIN]

- MIC [3]: 6.7 µg/mL (≈ 19.2 µM)
Compound: COCC/N=C(\N)Nc1nc(-c2cccc(CNC(C)=O)n2)cs1

- MIC [23]: 0.021 µg/mL (≈ 0.0575 µM)
Compound: CC1(C)S[C@@H]2[C@H](NC(=O)[C@H](N)c3ccc(O)cc3)C(=O)N2[C@H]1C(=O)O [AMOXICILLIN]

- MIC [19]: > 100 µg/mL
Compound: CC(=O)NCc1cccc(-c2csc(N/C(N)=N/CCN(C)C)n2)n1

- MIC [24]: 0.3 µg/mL (≈ 0.736 µM)
Compound: COc1ccccc1CC/N=C(\N)Nc1nc(-c2cccc(CNC(C)=O)c2)co1
- inhibition in vivo at 1 mg/kg [7]: 40%
- Inhibition [4]: 65%

- MIC [26]: 0.0065 µg/mL (≈ 0.0151 µM)
Compound: COc1ccccc1CC/N=C(\N)Nc1nc(-c2ccc(CNC(C)=O)s2)cs1
- Inhibition [25]: <10%

- MIC [27]: 0.32 µg/mL (≈ 0.91 µM)
Compound: CCCC/N=C(\N)Nc1nc(-c2ccc(CNC(C)=O)s2)cs1
- Inhibition [25]: <10%

- MIC [28]: 10.2 µg/mL (≈ 24.7 µM)
Compound: COc1ccccc1CC/N=C(\N)Nc1nc(-c2c[nH]c(CNC(C)=O)n2)cs1

- MIC [29]: 0.14 µg/mL (≈ 0.33 µM)
Compound: COc1cccc(CC/N=C(\N)Nc2nc(-c3cccc(CNC(C)=O)n3)cs2)c1
- inhibition in vivo at 1 mg/kg [7]: 68%
- Inhibition [4]: 83%
